Test results: ChEMBL document CHEMBL1147115 (2007)
≈ marks a conversion by molar mass, not a printed value.

Legend:
Klebsiella pneumoniae [1] = experiment: Bacteriostasis activity against ESBL producing Klebsiella pneumoniae 262 isolate at 8 ug/ml; format: functional
Klebsiella pneumoniae [2] = experiment: Antimicrobial activity against ESBL producing Klebsiella pneumoniae 263 isolate; format: functional
Klebsiella pneumoniae [3] = experiment: Antimicrobial activity against ESBL producing Klebsiella pneumoniae 230 isolate; format: functional
Escherichia coli [4] = experiment: Antimicrobial activity against ESBL producing Escherichia coli 321 isolate infected thigh infection model ICR mouse; format: functional, Thigh muscle
How it was run: (§1)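 Female ICR mice (~25 g) were made neutropenic with cyclophosphamide ip (150 and 100 mg/kg, days −4 and −1) and renally impaired with uranyl nitrate 5 mg/kg ip (day −3). Each thigh got 0.1 ml of 10^5 CFU/ml (or 10^7 for high inoculum) im 2 h pre-therapy. Human-simulated regimens were given sc, three mice per group, for 24 h. Efficacy was the log10 CFU/thigh change versus 0-h controls.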

Escherichia coli [5] = experiment: Antimicrobial activity against Escherichia coli ATCC 25922 isolate; format: functional
Klebsiella pneumoniae [6] = experiment: Antimicrobial activity against ESBL producing Klebsiella pneumoniae 262 isolate infected thigh infection model ICR mouse; format: functional, Thigh muscle; how it was run: as §1
Klebsiella pneumoniae [7] = experiment: Antimicrobial activity against ESBL producing Klebsiella pneumoniae 60 isolate; format: functional
Klebsiella pneumoniae [8] = experiment: Antimicrobial activity against ESBL producing Klebsiella pneumoniae 255 isolate; format: functional
Klebsiella pneumoniae [9] = experiment: Antimicrobial activity against ESBL producing Klebsiella pneumoniae 264 isolate infected thigh infection model ICR mouse; format: functional, Thigh muscle; how it was run: as §1
Klebsiella pneumoniae [10] = experiment: Antimicrobial activity against ESBL producing Klebsiella pneumoniae 260 isolate infected thigh infection model ICR mouse; format: functional, Thigh muscle; how it was run: as §1
Escherichia coli [11] = experiment: Antimicrobial activity against ESBL producing Escherichia coli 130 isolate; format: functional
Klebsiella pneumoniae [12] = experiment: Antimicrobial activity against ESBL producing Klebsiella pneumoniae 264 isolate; format: functional
Klebsiella pneumoniae [13] = experiment: Antimicrobial activity against ESBL producing Klebsiella pneumoniae 254 isolate infected thigh infection model ICR mouse; format: functional, Thigh muscle; how it was run: as §1
Klebsiella pneumoniae [14] = experiment: Antimicrobial activity against ESBL producing Klebsiella pneumoniae 260 isolate; format: functional
Klebsiella pneumoniae [15] = experiment: Antimicrobial activity against ESBL producing Klebsiella pneumoniae 268 isolate infected thigh infection model ICR mouse; format: functional, Thigh muscle; how it was run: as §1
Klebsiella pneumoniae [16] = experiment: Antimicrobial activity against ESBL producing Klebsiella pneumoniae 255 isolate infected thigh infection model ICR mouse; format: functional, Thigh muscle; how it was run: as §1
Klebsiella pneumoniae [17] = experiment: Antimicrobial activity against ESBL producing Klebsiella pneumoniae 259 isolate; format: functional
Escherichia coli [18] = experiment: Antimicrobial activity against ESBL producing Escherichia coli 310 isolate; format: functional
Klebsiella pneumoniae [19] = experiment: Antimicrobial activity against ESBL producing Klebsiella pneumoniae 265 isolate; format: functional
Klebsiella pneumoniae [20] = experiment: Antimicrobial activity against ESBL producing Klebsiella pneumoniae 261 isolate; format: functional
Klebsiella pneumoniae [21] = experiment: Antimicrobial activity against ESBL producing Klebsiella pneumoniae 266 isolate infected thigh infection model ICR mouse; format: functional, Thigh muscle; how it was run: as §1
Klebsiella pneumoniae [22] = experiment: Antimicrobial activity against ESBL producing Klebsiella pneumoniae 230 isolate infected thigh infection model ICR mouse; format: functional, Thigh muscle; how it was run: as §1
Escherichia coli [23] = experiment: Antimicrobial activity against ESBL producing Escherichia coli 315 isolate infected thigh infection model ICR mouse; format: functional, Thigh muscle; how it was run: as §1
Escherichia coli [24] = experiment: Antimicrobial activity against ESBL producing Escherichia coli 311 isolate infected thigh infection model ICR mouse; format: functional, Thigh muscle; how it was run: as §1
Escherichia coli [25] = experiment: Antimicrobial activity against ESBL producing Escherichia coli 318 isolate infected thigh infection model ICR mouse; format: functional, Thigh muscle; how it was run: as §1
Escherichia coli [26] = experiment: Antimicrobial activity against Escherichia coli ATCC 25922 isolate infected thigh infection model ICR mouse; format: functional, Thigh muscle; how it was run: as §1
Klebsiella pneumoniae [27] = experiment: Antimicrobial activity against ESBL producing Klebsiella pneumoniae 261 isolate infected thigh infection model ICR mouse; format: functional, Thigh muscle; how it was run: as §1
Escherichia coli [28] = experiment: Antimicrobial activity against ESBL producing Escherichia coli 321 isolate; format: functional
Escherichia coli [29] = experiment: Antimicrobial activity against ESBL producing Escherichia coli 243 isolate; format: functional
Escherichia coli [30] = experiment: Antimicrobial activity against ESBL producing Escherichia coli 320 isolate; format: functional
Klebsiella pneumoniae [31] = experiment: Antimicrobial activity against ESBL producing Klebsiella pneumoniae 257 isolate infected thigh infection model ICR mouse; format: functional, Thigh muscle; how it was run: as §1
Klebsiella pneumoniae [32] = experiment: Antimicrobial activity against ESBL producing Klebsiella pneumoniae 101 isolate; format: functional
Escherichia coli [33] = experiment: Antimicrobial activity against ESBL producing Escherichia coli 310 isolate infected thigh infection model ICR mouse; format: functional, Thigh muscle; how it was run: as §1
Escherichia coli [34] = experiment: Antimicrobial activity against ESBL producing Escherichia coli 133 isolate infected thigh infection model ICR mouse; format: functional, Thigh muscle; how it was run: as §1
Klebsiella pneumoniae [35] = experiment: Antimicrobial activity against ESBL producing Klebsiella pneumoniae 101 isolate infected thigh infection model ICR mouse; format: functional, Thigh muscle; how it was run: as §1
Klebsiella pneumoniae [36] = experiment: Antimicrobial activity against ESBL producing Klebsiella pneumoniae 225 isolate infected thigh infection model ICR mouse; format: functional, Thigh muscle; how it was run: as §1
Klebsiella pneumoniae [37] = experiment: Antimicrobial activity against ESBL producing Klebsiella pneumoniae 266 isolate; format: functional
Escherichia coli [38] = experiment: Antimicrobial activity against ESBL producing Escherichia coli 133 isolate; format: functional
Klebsiella pneumoniae [39] = experiment: Antimicrobial activity against ESBL producing Klebsiella pneumoniae 270 isolate infected thigh infection model ICR mouse; format: functional, Thigh muscle; how it was run: as §1
Escherichia coli [40] = experiment: Antimicrobial activity against ESBL producing Escherichia coli 285 isolate infected thigh infection model ICR mouse; format: functional, Thigh muscle; how it was run: as §1
Klebsiella pneumoniae [41] = experiment: Antimicrobial activity against ESBL producing Klebsiella pneumoniae 262 isolate; format: functional
Klebsiella pneumoniae [42] = experiment: Antimicrobial activity against ESBL producing Klebsiella pneumoniae 256 isolate infected thigh infection model ICR mouse; format: functional, Thigh muscle; how it was run: as §1
Escherichia coli [43] = experiment: Antimicrobial activity against ESBL producing Escherichia coli 285 isolate; format: functional
Klebsiella pneumoniae [44] = experiment: Antimicrobial activity against ESBL producing Klebsiella pneumoniae 258 isolate; format: functional
Escherichia coli [45] = experiment: Antimicrobial activity against ESBL producing Escherichia coli 322 isolate infected thigh infection model ICR mouse; format: functional, Thigh muscle; how it was run: as §1
Escherichia coli [46] = experiment: Antimicrobial activity against ESBL producing Escherichia coli 118 isolate; format: functional
Escherichia coli [47] = experiment: Antimicrobial activity against ESBL producing Escherichia coli 311 isolate; format: functional
Escherichia coli [48] = experiment: Antimicrobial activity against ESBL producing Escherichia coli 130 isolate infected thigh infection model ICR mouse; format: functional, Thigh muscle; how it was run: as §1
Klebsiella pneumoniae [49] = experiment: Antimicrobial activity against ESBL producing Klebsiella pneumoniae 225 isolate; format: functional
Escherichia coli [50] = experiment: Antimicrobial activity against ESBL producing Escherichia coli 312 isolate infected thigh infection model ICR mouse; format: functional, Thigh muscle; how it was run: as §1
Escherichia coli [51] = experiment: Antimicrobial activity against ESBL producing Escherichia coli 315 isolate; format: functional
Klebsiella pneumoniae [52] = experiment: Antimicrobial activity against ESBL producing Klebsiella pneumoniae 60 isolate infected thigh infection model ICR mouse; format: functional, Thigh muscle; how it was run: as §1
Klebsiella pneumoniae [53] = experiment: Antimicrobial activity against ESBL producing Klebsiella pneumoniae 268 isolate; format: functional
Klebsiella pneumoniae [54] = experiment: Antimicrobial activity against ESBL producing Klebsiella pneumoniae 254 isolate; format: functional
Escherichia coli [55] = experiment: Antimicrobial activity against Escherichia coli 120 isolate infected thigh infection model ICR mouse; format: functional, Thigh muscle; how it was run: as §1
Escherichia coli [56] = experiment: Antimicrobial activity against ESBL producing Escherichia coli 243 isolate infected thigh infection model ICR mouse; format: functional, Thigh muscle; how it was run: as §1
Klebsiella pneumoniae [57] = experiment: Antimicrobial activity against ESBL producing Klebsiella pneumoniae 265 isolate infected thigh infection model ICR mouse; format: functional, Thigh muscle; how it was run: as §1
Escherichia coli [58] = experiment: Antimicrobial activity against ESBL producing Escherichia coli 312 isolate; format: functional
Klebsiella pneumoniae [59] = experiment: Antimicrobial activity against ESBL producing Klebsiella pneumoniae 257 isolate; format: functional
Escherichia coli [60] = experiment: Antimicrobial activity against ESBL producing Escherichia coli 320 isolate infected thigh infection model ICR mouse; format: functional, Thigh muscle; how it was run: as §1
Klebsiella pneumoniae [61] = experiment: Antimicrobial activity against ESBL producing Klebsiella pneumoniae 270 isolate; format: functional
Klebsiella pneumoniae [62] = experiment: Antimicrobial activity against ESBL producing Klebsiella pneumoniae 258 isolate infected thigh infection model ICR mouse; format: functional, Thigh muscle; how it was run: as §1
Escherichia coli [63] = experiment: Antimicrobial activity against Escherichia coli 120 isolate; format: functional
Klebsiella pneumoniae [64] = experiment: Antimicrobial activity against ESBL producing Klebsiella pneumoniae 263 isolate infected thigh infection model ICR mouse; format: functional, Thigh muscle; how it was run: as §1
Escherichia coli [65] = experiment: Antimicrobial activity against ESBL producing Escherichia coli 322 isolate; format: functional
Klebsiella pneumoniae [66] = experiment: Antimicrobial activity against ESBL producing Klebsiella pneumoniae 259 isolate infected thigh infection model ICR mouse; format: functional, Thigh muscle; how it was run: as §1

SMILES: C[C@@H](O)[C@H]1C(=O)N2C(C(=O)O)=C(S[C@@H]3CN[C@H](C(=O)N(C)C)C3)[C@H](C)[C@H]12 [MEROPENEM]
- MIC (Klebsiella pneumoniae [1]): 8 µg/mL (≈ 20.9 µM)
- MIC (Klebsiella pneumoniae [2]): 2 µg/mL (≈ 5.22 µM)
- MIC (Klebsiella pneumoniae [3]): 0.094 µg/mL (≈ 0.245 µM)
- fT>MIC (Escherichia coli [4]): 93%
- MIC (Escherichia coli [5]): 0.03 µg/mL (≈ 0.0782 µM)
- fT>MIC (Klebsiella pneumoniae [6]): 30%
- MIC (Klebsiella pneumoniae [7]): 0.064 µg/mL (≈ 0.167 µM)
- MIC (Klebsiella pneumoniae [8]): 1 µg/mL (≈ 2.61 µM)
- fT>MIC (Klebsiella pneumoniae [9]): 75%
- fT>MIC (Klebsiella pneumoniae [10]): 75%
- MIC (Escherichia coli [11]): 0.125 µg/mL (≈ 0.326 µM)
- MIC (Klebsiella pneumoniae [12]): 0.5 µg/mL (≈ 1.3 µM)
- fT>MIC (Klebsiella pneumoniae [13]): 58%
- MIC (Klebsiella pneumoniae [14]): 0.5 µg/mL (≈ 1.3 µM)
- fT>MIC (Klebsiella pneumoniae [15]): 85%
- fT>MIC (Klebsiella pneumoniae [16]): 65%
- MIC (Klebsiella pneumoniae [17]): 2 µg/mL (≈ 5.22 µM)
- MIC (Escherichia coli [18]): 0.047 µg/mL (≈ 0.123 µM)
- MIC (Klebsiella pneumoniae [19]): 0.125 µg/mL (≈ 0.326 µM)
- MIC (Klebsiella pneumoniae [20]): 32 µg/mL (≈ 83.4 µM)
- fT>MIC (Klebsiella pneumoniae [21]): 58%
- fT>MIC (Klebsiella pneumoniae [22]): 85%
- fT>MIC (Escherichia coli [23]): 85%
- fT>MIC (Escherichia coli [24]): 70%
- fT>MIC (Escherichia coli [25]): 90%
- fT>MIC (Escherichia coli [26]): 93%
- fT>MIC (Klebsiella pneumoniae [27]): 5%
- MIC (Escherichia coli [28]): 0.032 µg/mL (≈ 0.0834 µM)
- MIC (Escherichia coli [29]): 0.047 µg/mL (≈ 0.123 µM)
- MIC (Escherichia coli [30]): 0.03 µg/mL (≈ 0.0782 µM)
- fT>MIC (Klebsiella pneumoniae [31]): 45%
- MIC (Klebsiella pneumoniae [32]): 0.094 µg/mL (≈ 0.245 µM)
- fT>MIC (Escherichia coli [33]): 90%
- fT>MIC (Escherichia coli [34]): 85%
- fT>MIC (Klebsiella pneumoniae [35]): 85%
- fT>MIC (Klebsiella pneumoniae [36]): 90%
- MIC (Klebsiella pneumoniae [37]): 2 µg/mL (≈ 5.22 µM)
- MIC (Escherichia coli [38]): 0.094 µg/mL (≈ 0.245 µM)
- fT>MIC (Klebsiella pneumoniae [39]): 80%
- fT>MIC (Escherichia coli [40]): 90%
- MIC (Klebsiella pneumoniae [41]): 8 µg/mL (≈ 20.9 µM)
- fT>MIC (Klebsiella pneumoniae [42]): 18%
- MIC (Escherichia coli [43]): 0.047 µg/mL (≈ 0.123 µM)
- MIC (Klebsiella pneumoniae [44]): 4 µg/mL (≈ 10.4 µM)
- fT>MIC (Escherichia coli [45]): 93%
- MIC (Escherichia coli [46]): 0.047 µg/mL (≈ 0.123 µM)
- MIC (Escherichia coli [47]): 0.75 µg/mL (≈ 1.96 µM)
- fT>MIC (Escherichia coli [48]): 85%
- MIC (Klebsiella pneumoniae [49]): 0.047 µg/mL (≈ 0.123 µM)
- fT>MIC (Escherichia coli [50]): 90%
- MIC (Escherichia coli [51]): 0.094 µg/mL (≈ 0.245 µM)
- fT>MIC (Klebsiella pneumoniae [52]): 88%
- MIC (Klebsiella pneumoniae [53]): 0.125 µg/mL (≈ 0.326 µM)
- MIC (Klebsiella pneumoniae [54]): 2 µg/mL (≈ 5.22 µM)
- fT>MIC (Escherichia coli [55]): 93%
- fT>MIC (Escherichia coli [56]): 90%
- fT>MIC (Klebsiella pneumoniae [57]): 85%
- MIC (Escherichia coli [58]): 0.047 µg/mL (≈ 0.123 µM)
- MIC (Klebsiella pneumoniae [59]): 4 µg/mL (≈ 10.4 µM)
- fT>MIC (Escherichia coli [60]): 93%
- MIC (Klebsiella pneumoniae [61]): 0.25 µg/mL (≈ 0.652 µM)
- fT>MIC (Klebsiella pneumoniae [62]): 45%
- MIC (Escherichia coli [63]): 0.03 µg/mL (≈ 0.0782 µM)
- fT>MIC (Klebsiella pneumoniae [64]): 58%
- MIC (Escherichia coli [65]): 0.032 µg/mL (≈ 0.0834 µM)
- fT>MIC (Klebsiella pneumoniae [66]): 58%
